Bioassay records as filed in PubChem BioAssay.
PRMT1 FP inh – PRMT1 methyltransferase inhibitors, primary screen, biochemical, fluorescence polarization. inhibition, % at 2.79 µM. 370,000 compounds, 1.3% hits. recombinant PRMT1, activity-based probe fluorescence polarization. Protein arginine N-methyltransferase 1 (Homo sapiens), Q99873;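 active = inhibition above about 21% made by adding two undisclosed values, limit read from the data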
HTRA1 inhibitor – HTRA1 serine protease inhibitors, primary screen, biochemical, fluorescence polarization, HTS; Q92743; recombinant HTRA1, FP-rhodamine activity-based probe; inhibition, % at 5.96 µM; 340,000 compounds, 0.5% hits; AID 504803, 2011; in the data active = inhibition above about 36%;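 also: 0% = enzyme with DMSO and 100% = wells lacking enzyme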
SIAE primary – human SIAE inhibitors, primary screen, biochemical, fluorescence polarization, FP-Rh probe, 1536-well HTS; Sialate O-acetylesterase (Homo sapiens), Q9HAT2; SIAE FP-Rh probe binding; inhibition, % at 9.66 µM; 370,000 compounds, 0.69% hits; AID 1053197, 2014;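 active = inhibition above a cutoff: mean of compounds within the control limits plus 3 SD of those, cut at about 17% in these data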;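 also: 0% = plate median of compound wells and 100% = probe without SIAE protein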
TCR-CD3 inh – inhibitors of human TCR-CD3 interaction, primary screen, biochemical, fluorescence, TAMRA-labeled TCR probe. inhibition, % at 9.4 µM. 360,000 compounds, 0.37% hits. T-cell receptor (TCR). AID 651800, 2012; in the data active = inhibition above about 19%;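 also: recombinant mutant TCR 2C K166C tagged with TAMRA read by polarization; 0% = receptor in buffer alone and 100% = receptor with positive control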
ABHD4 inh – ABHD4 inhibitors, primary screen, biochemical, fluorescence polarization, mouse | (Lyso)-N-acylphosphatidylethanolamine lipase (Mus musculus), Q8VD66 | purified mABHD4, FP-Rh probe fluorescence polarization | inhibition, % at 8.92 µM | 370,000 compounds, 0.54% hits;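 active = inhibition exceeding the mean over every tested compound plus 3 SD, cut at about 30% in these data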;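 also: 0% = plate median of compound wells and 100% = S159A mutant with DMSO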
Target sequence (Q8VD66 whole entry, looked up): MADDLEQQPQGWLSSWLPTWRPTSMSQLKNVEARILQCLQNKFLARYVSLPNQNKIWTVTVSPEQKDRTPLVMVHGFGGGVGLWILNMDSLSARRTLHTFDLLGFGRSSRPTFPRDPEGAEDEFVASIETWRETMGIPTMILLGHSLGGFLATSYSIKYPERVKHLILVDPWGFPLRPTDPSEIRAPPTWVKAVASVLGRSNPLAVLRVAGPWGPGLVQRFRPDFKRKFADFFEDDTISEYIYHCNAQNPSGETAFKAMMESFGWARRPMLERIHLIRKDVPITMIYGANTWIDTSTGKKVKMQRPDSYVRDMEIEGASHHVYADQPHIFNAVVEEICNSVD
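Test system: mABHD4 protein; Read-out basis: % inhibition; Incubation: 45 min + 60 min at 25 °C; Repeats: single replicate; Technique: fluorescence polarization with parallel and perpendicular emission, 525/598 nm; Compound: 8.92 µM, single dose; Benchmarks: full inhibition S159A mutant plus DMSO, zero as sample-well median.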
PRMT1 confirm – PRMT1 methyltransferase inhibitors, confirmation, biochemical, fluorescence polarization, triplicate. 3,300 compounds, 42% hits. inhibition, % at 2.79 µM. shares compounds with PRMT1 FP inh. AID 687036, 2013. recombinant His-PRMT1, activity-based probe fluorescence polarization;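 active = mean inhibition across replicates above the hit cutoff derived for the earlier primary screen, cut at about 22% in these data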
Starred values were filed as active, the others as inactive; . = not tested or not shown. Only some compounds are listed: those with a hit (about 2.7% of all), similar ones and a draw of the others.

SMILES	PRMT1 FP inh	HTRA1 inhibitor	SIAE primary	TCR-CD3 inh	ABHD4 inh	PRMT1 confirm
Brc1ccc(-c2nn3c(-c4ccco4)nnc3s2)o1	53*	7	1	19	7	15
CC1(C)CC(=O)C2=C(C1)Nc1[nH]c(=S)[nH]c(=O)c1C2c1ccccc1 (stereo not given)	66*	5	-14	10	2	6
CC(=O)N1CCN(C(=O)c2ccc3oc(CCCc4ccccc4)nc3c2)CC1	1	-9	-3	-9	1	.
Cc1ccc(NC(=O)CSc2nnc(CSc3nc(C)cc(C)n3)n2Cc2ccco2)c(C)c1	-2	-9	8	7	3	.
OCCN1CCN(c2ncnc3c2ncn3[C@H]2CN(Cc3ccncc3)C[C@@H](CO)O2)CC1	-2	.	1	2	0	.
CCOC(=O)CSc1nc2ccc(NC(C)=O)cc2s1	1	8	3	-5	-1	.
O=C(CCN1CCOCC1)c1ccc(N2CCCCC2)cc1	28*	1	-18	-6	-43	-5
CN1CCN(c2ccc(NC(=O)c3ccc(-c4ccc(Br)cc4)o3)cc2)CC1	-2	14	12	5	17	.
O=S(=O)(C/C(=C/CO)S(=O)(=O)c1ccccc1)c1ccccc1	29*	-6	-9	-7	-14	7
Cc1ccc(C(=O)NCC(=O)OCC(=O)NC2CCS(=O)(=O)C2)cc1C (stereo not given)	3	3	-1	-2	-6	.
O=C(O)Cn1c2ccccc2c2n[nH]c(=S)nc21	42*	-19	4	6	-1	85*
CN(C)N=C1c2cc(S(=O)(=O)N3CCOCC3)ccc2-c2ccc(S(=O)(=O)N3CCOCC3)cc21	0	1	9	8	-6	.
O=C(NC1CCCCC1)c1ccc(S(=O)(=O)N2CCCCC2)cc1	-4	-1	6	-8	-5	.
Cc1ccc(C(=O)NNC(=O)CSc2nnc(C(C)C)n2C)cc1	2	1	0	2	5	.
O=C(CC1SC(=O)N(c2ccccc2)C1=O)Nc1ccc(Cl)cc1 (stereo not given)	26*	-6	1	-11	-9	92*
CCO[C@H]1OC(C(=O)N2CCN(Cc3ccc4c(c3)OCO4)CC2)=C[C@@H](c2csc3ccccc23)[C@@H]1CCCO	96*	-32	4	6	0	-1
O=C(CCSc1ccccn1)c1ccccc1	52*	-4	11	2	2	24*
CC[n+]1c(C)sc2cc(C)ccc21	74*	2	8	0	-4	16
Cc1ccc(S(=O)(=O)c2nc(S(C)(=O)=O)sc2N2CCC(C)CC2)cc1	28*	5	-1	-6	-7	1
N#C/C(=C\c1ccc(N2CCOCC2)o1)c1nc2ccccc2[nH]1	58*	28	6	13	14	-57
O=C1NC(=O)/C(=C\c2ccc(Br)o2)S1	43*	-4	0	1	2	1
CC(=O)N(c1ccc2oc(=O)sc2c1)S(=O)(=O)c1ccccc1	91*	15	-6	6	10	65*
COC(=O)c1ccccc1SC1CC(=O)N(c2ccccc2)C1=O (stereo not given)	38*	4	-1	-4	11	19
Cc1ccc(N2C(=O)CC(Sc3cccs3)C2=O)cc1 (stereo not given)	66*	2	4	-8	0	51*
Nc1cc(C(=O)OCC(=O)N2CCC(Cc3ccccc3)CC2)ccc1Cl	0	1	-1	0	-6	.
Cc1ccc(/C=N/n2c(-c3cccc(Cl)c3)n[nH]c2=S)o1	26*	.	-1	-5	-5	13
